Source: PubChem BioAssay
A selection: hits, their analogues and other compounds. The true share with any hit is near 2.4%.
bCat nuc transl – beta-catenin nuclear translocation modulation; 0.3% of 190,000 active; nuclear translocation activity, % at 5 µM; AID 1665; HeLa beta-catenin nuclear translocation, immunofluorescence imaging;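 active = nuclear translocation activity above 50% at 5 µM, with a well cell count of 50 or more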;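 note: per-cell ratio of nuclear to cytoplasmic median beta-catenin stain intensity; plate controls were DMSO negative control for no effect and GSK-3 inhibitor IX positive control for full effect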
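test system = HeLa cells, endogenous beta-catenin | dosing = single 5 µM dose plus 0.02–20 µM confirmation series | times = compound treatment 24 h, 37°C, 5% CO2 | technique = beta-catenin immunofluorescence imaging with DAPI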
STAT3 act – STAT3 signaling activation; U3A cells, IL-6 STAT3-luciferase reporter, luminescence; 100% = signal with IL-6 EC80 alone; activation (% of control), % at 5.6 µM; 0.91% of 190,000 active; AID 871;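 active = activation above the screen-wide mean of compound activation plus 3 SD, cut at about 130% in these data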;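 note: 0% = background luminescence of wells with medium and substrate only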
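Test system: Human STAT1-deficient U3A cells with stable STAT3-luciferase reporter | Also added: Interleukin-6, 33 ng/mL | Timing: Compound pre-incubation 1 h before IL-6, then 6 h stimulation at 37 °C | Technique: Luciferase reporter luminescence | Read-out: Percent of IL-6-only median luminescence | Benchmarks: IL-6-only wells as 100% reference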
MT stabilize HCS – stabilizes microtubules in HeLa cells | HeLa tubulin immunostaining HCS, 24 h; share of cells brighter than vehicle mean+2SD | % tubulin-high responders, % at 10 µM | 0.83% of 200,000 active | AID 2205;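 active = plate Z-score above 3 for both tubulin-high and condensed-nucleus cell shares, with cell loss under 80%, at 10 µM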;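 note: anti alpha tubulin signal scored within the nucleus-defined area of each cell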
STAT3 inh-1 – reduces IL-6 driven STAT3 reporter signal; U3A cells, IL-6 STAT3-luciferase reporter, luminescence; host cell line lacks STAT1; AID 862; 0.89% of 190,000 active; inhibition, % at 5.5 µM;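 active = inhibition above the mean inhibition across all screened compounds plus 3 SD, cut at about 44% in these data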;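 note: 0% = DMSO only wells and 100% = 100 µM nifuroxazide control wells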
STAT1 blocker – STAT1 signaling inhibition; NIH 3T3 STAT1-luciferase reporter, IFN-gamma, luminescence; inhibition, % at 5.5 µM; 0.35% of 200,000 active;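 active = inhibition above a set limit, the mean inhibition across all tested compounds plus 3 SD, cut at about 34% in these data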;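 note: 0% = IFN-gamma with DMSO and 100% = IFN-gamma with 300 µM nifuroxazide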
STAT3 inh-2 – confirmation of STAT3 signaling inhibitors; shares compounds with STAT3 inh-1; U3A cells, IL-6 STAT3 luciferase reporter, luminescence; cell line lacks STAT1; inhibition, % at 5.7 µM; 45% of 1,200 active; AID 1265;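 active = inhibition above the hit cutoff computed for the primary STAT3 screen, cut at about 44% in these data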;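 note: 0% = IL-6 plus DMSO and 100% = IL-6 plus nifuroxazide control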
NFkB inh STAT3ct – counter-screen for STAT3 inhibitors: NF-kappaB inhibition; shares compounds with STAT3 inh-1; HEK293T NF-kB luciferase reporter, TNF-alpha induced; inhibition, % at 5.7 µM; 36% of 1,200 active; AID 1308;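 active = inhibition above the mean of solvent-only control wells plus 3 SD, cutoff set per campaign, cut at about 13% in these data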;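 note: 0% = TNF-alpha with DMSO and 100% = TNF-alpha with MG high control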
STAT1 inh STAT3c – counter-screen for STAT3 inhibitors: STAT1 inhibition; shares compounds with STAT3 inh-1; NIH 3T3 STAT1-luciferase reporter, IFN-gamma induced, luminescence; inhibition, % at 5.7 µM; 27% of 1,200 active; AID 1317;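 active = inhibition above the mean plus 3 SD of solvent-only control wells, limit set per screening run, cut at about 16% in these data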;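 note: 0% = DMSO with IFN-gamma and 100% = nifuroxazide control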
Numbers without * were called inactive; x = no result given.

SMILES	bCat nuc transl	STAT3 act	MT stabilize HCS	STAT3 inh-1	STAT1 blocker	STAT3 inh-2	NFkB inh STAT3ct	STAT1 inh STAT3c
CCn1cc(Cl)c(C(=O)N2N=C(c3ccc4ccccc4c3)CC2c2ccccc2O)n1 (stereo unspecified)	x	102.2	7.7	-4.4	0.0	x	x	x
Brc1ccccc1-c1nc(-c2ccccc2)no1	0.4	121.2	1.2	-24.7	-50.7	x	x	x
COc1ccc(C2SCC(=O)N2CCc2ccc(OC)c(OC)c2)cc1 (stereo unspecified)	82.0*	64.1	18.1*	45.3*	28.0	43.4*	14.9*	16.4*
O=C(O)CSCC(=O)Nc1ccc(Cl)cc1C(F)(F)F	4.3	99.3	4.0	7.8	-0.4	x	x	x
O=C(C1CCC1)N1CCc2cc(S(=O)(=O)NC3CCCC3)ccc21	2.2	94.7	3.5	9.4	3.2	x	x	x
CC(=O)c1c(C)[nH]c(C(=O)OCC(=O)Nc2ccc(Cl)cc2[N+](=O)[O-])c1C	-2.2	49.9	2.4	57.4*	27.0	73.5*	28.4*	27.9*
COc1ccc2cc(/C=C/C(=O)c3ccco3)c(Cl)nc2c1	-4.0	108.5	1.2	-10.0	-12.8	x	x	x
O=C1c2ccccc2C(=O)C1c1ccc2ccccc2n1	2.2	62.6	5.2	49.0*	-25.4	8.1	41.6*	-27.0
COc1ccc(Nc2nc(-c3ccccc3)nc3ccccc23)cc1S(=O)(=O)N1CCOCC1	-0.2	x	x	x	x	x	x	x
Cc1ccc(-c2nc3cc(NC(=O)C(C)C)ccc3o2)cc1	-1.1	63.4	0.5	45.2*	-95.4	-0.9	-37.6	-216.5
CN(C(=S)NC(=O)CCCOc1ccc(Cl)cc1Cl)c1ccccc1	-2.9	99.3	3.2	4.3	4.5	x	x	x
COc1ccccc1OCC(=O)c1[nH]c(C)c(C(C)=O)c1C	x	58.6	1.6	55.8*	13.5	46.3*	5.2	11.8
Cc1ccc(C(=O)Nc2ccc3nccnc3c2)cc1	x	61.1	0.9	52.5*	7.7	22.6	-22.7	-83.9
Cc1ccc2nc(-c3ccc(NC(=O)CCS(=O)(=O)c4ccccc4)cc3)sc2c1	3.4	38.9	1.9	71.6*	9.3	47.8*	22.0*	-28.3
Cc1cc(C(=O)CSc2nnc(-c3cccs3)n2Cc2ccccc2)c(C)n1C	x	98.2	2.2	5.9	9.0	x	x	x
O=C(CC1NCCN(Cc2ccccc2)C1=O)Nc1ccccc1 (stereo unspecified)	-3.5	x	x	x	x	x	x	x
CS(=O)(=O)N1CCc2cc(S(=O)(=O)Nc3ccc4c(c3)OCCO4)ccc21	0.6	63.9	5.5	46.0*	27.2	36.3	1.8	20.8*
CCOc1ccc(Nc2cc(C)nc3nc(C)nn23)cc1	-0.5	91.2	3.5	10.1	-1.6	x	x	x
CN(CCC#N)c1ccc(/C=C(\C#N)c2ccccn2)cc1	x	58.3	1.6	49.4*	-45.7	23.2	-6.9	-88.1
Cn1c(N=NC(=O)c2ccccc2)c(O)c2ccccc21	x	60.6	1.9	46.4*	-48.2	13.2	-16.2	-111.5
COc1ccc(CCCc2nnc(SCc3nc4ccccc4c(=O)[nH]3)n2C)c(C)c1	0.4	x	x	x	x	x	x	x
Cc1ccc(C(=O)c2no[n+]([O-])c2C(=O)c2ccc(C)cc2)cc1	-5.6	109.0	3.6	-6.4	-4.2	x	x	x
CCOc1ccc(C(=O)Nc2cccc(C)n2)cc1	-4.6	55.6	2.3	57.0*	-12.5	17.5	-12.1	-71.3
O=C(NCCc1ccccc1)c1ccc2nccnc2c1	-0.7	55.9	2.6	54.5*	19.8	16.5	-8.9	-67.5
O=C(/C=C/Nc1ccccc1F)c1cccs1	-1.5	48.4	4.5	61.0*	0.0	1.8	16.3*	-45.7
Cc1cccc(NC(=O)c2ccc(S(=O)(=O)N(C)C)cc2)n1	-9.6	104.4	4.4	-3.3	-9.1	x	x	x
O=c1cc(CSc2nnc(-c3cccs3)n2Cc2ccccc2)nc2sc3ccccc3n12	-3.4	53.2	4.8	60.0*	23.1	57.0*	12.0	22.7*
